Laboratory results as given in ChEMBL document CHEMBL4152204, “Discovery of N-hydroxy-3-alkoxybenzamides as direct acid sphingomyelinase inhibitors using a ligand-based pharmacophore model” (Eur J Med Chem, 2018).

Key:
[1] = test system: NIH3T3; assay: Cytoprotective activity against UV-induced apoptosis in mouse NIH/3T3 cells assessed as necrotic cells at 20 uM preincubated for 20 hrs followed by UV irradiation for 5 mins and measured after 24 hrs by flow cytometric analysis (reference value: 1.5%); format: functional
[2] = target: T1, Sphingomyelin phosphodiesterase (Mus musculus) (UniProt Q04519); assay: Inhibition of acid sphingomyelinase in mouse NIH/3T3 cells assessed as ceramide levels at 10 uM after 20 hrs by LC-MS/MS analysis relative to control; format: cell-based
T1 sequence (whole entry): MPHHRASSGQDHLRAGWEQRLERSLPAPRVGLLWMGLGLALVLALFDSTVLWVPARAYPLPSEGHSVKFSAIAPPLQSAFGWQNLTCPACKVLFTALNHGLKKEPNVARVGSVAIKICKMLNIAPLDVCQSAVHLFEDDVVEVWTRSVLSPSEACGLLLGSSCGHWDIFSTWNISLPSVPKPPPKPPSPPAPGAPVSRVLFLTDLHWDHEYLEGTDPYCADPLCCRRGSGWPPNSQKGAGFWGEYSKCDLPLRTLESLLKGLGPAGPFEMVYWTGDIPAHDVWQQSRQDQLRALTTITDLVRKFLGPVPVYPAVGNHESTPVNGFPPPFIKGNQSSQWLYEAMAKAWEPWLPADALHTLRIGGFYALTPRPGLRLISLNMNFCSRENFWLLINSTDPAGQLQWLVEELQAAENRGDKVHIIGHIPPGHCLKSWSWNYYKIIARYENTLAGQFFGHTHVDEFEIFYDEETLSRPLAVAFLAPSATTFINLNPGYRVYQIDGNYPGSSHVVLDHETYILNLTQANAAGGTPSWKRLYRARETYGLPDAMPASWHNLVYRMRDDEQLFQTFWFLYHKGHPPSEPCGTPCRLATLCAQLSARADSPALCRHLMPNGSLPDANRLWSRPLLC
Procedure, shortened: (§1)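 NIH3T3 cells in DMEM with 10% FBS, 37 °C, 5% CO₂; at 90% confluence given fresh medium plus inhibitor (5, 10, 20 µM) for 20 h; total ceramides and sphingomyelin quantified by LC-MS-MS versus untreated control; mean ± SD of three independent experiments, Student's t-test.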

[3] = target: T1, Sphingomyelin phosphodiesterase (Mus musculus); assay: Inhibition of acid sphingomyelinase in mouse NIH/3T3 cells assessed as decrease in ceramide levels after 20 hrs by LC-MS/MS analysis; format: cell-based; procedure, shortened: as §1
[4] = test system: NIH3T3; assay: Cytoprotective activity against UV-induced apoptosis in mouse NIH/3T3 cells assessed as late apoptotic cells at 20 uM preincubated for 20 hrs followed by UV irradiation for 5 mins and measured after 24 hrs by flow cytometric analysis (reference value: 6.4%); format: functional
[5] = test system: NIH3T3; assay: Inhibition of LPS-induced IL-8 production in mouse NIH/3T3 cells preincubated for 20 hrs followed by LPS-stimulation and measured after 6 hrs by ELISA; format: functional, cell-based
Procedure, shortened: (§2)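 NIH3T3 cells (DMEM, 10% FBS) seeded at 2*10⁵ per well overnight, inhibitor 20 h, then LPS to 50 ng/mL for a further 6 h; IL-6 or IL-8 measured by ELISA; compared with LPS-only and control groups.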

[6] = test system: NIH3T3; assay: Cytoprotective activity against UV-induced apoptosis in mouse NIH/3T3 cells assessed as early apoptotic cells at 40 uM preincubated for 20 hrs followed by UV irradiation for 5 mins and measured after 24 hrs by flow cytometric analysis (reference value: 79.5%); format: functional
[7] = test system: NIH3T3; assay: Inhibition of LPS-induced IL-6 production in mouse NIH/3T3 cells preincubated for 20 hrs followed by LPS-stimulation and measured after 6 hrs by ELISA; format: functional, cell-based; procedure, shortened: as §2
[8] = test system: NIH3T3; assay: Cytotoxicity against mouse NIH/3T3 cells after 24 hrs by MTT assay; format: cell-based; settings: NIH3T3, 24 h
[9] = target: T1, Sphingomyelin phosphodiesterase (Mus musculus); assay: Inhibition of UV-induced ceramide production in mouse NIH/3T3 cells assessed as ceramide level at 50 uM by LC-MS/MS analysis (reference value: 107.686 pmol/mg); format: cell-based
Procedure, shortened: (§3)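 Ceramide in the UV-apoptosis setup: NIH3T3 cells pretreated with inhibitor 20 h, UV 315 nm 0.29 mW/cm² 5 min, further 24 h with inhibitor; ceramide quantified (pmol/mg) by LC-MS-MS; amitriptyline as positive control; mean ± SD of three independent experiments.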

[10] = test system: NIH3T3; assay: Cytoprotective activity against UV-induced apoptosis in mouse NIH/3T3 cells assessed as late apoptotic cells at 40 uM preincubated for 20 hrs followed by UV irradiation for 5 mins and measured after 24 hrs by flow cytometric analysis (reference value: 6.4%); format: functional
[11] = target: T1, Sphingomyelin phosphodiesterase (Mus musculus); assay: Inhibition of UV-induced ceramide production in mouse NIH/3T3 cells by LC-MS/MS analysis; format: cell-based; procedure, shortened: as §3
[12] = test system: NIH3T3; assay: Cytoprotective activity against UV-induced apoptosis in mouse NIH/3T3 cells assessed as viable cells at 10 uM preincubated for 20 hrs followed by UV irradiation for 5 mins and measured after 24 hrs by flow cytometric analysis (reference value: 12.6%); format: functional; settings: NIH3T3, light or radiation study, read-out: Activity
[13] = target: T1, Sphingomyelin phosphodiesterase (Mus musculus); assay: Inhibition of acid sphingomyelinase in mouse NIH/3T3 cells assessed as increase in […] level at 5 uM after 20 hrs by LC-MS/MS analysis relative to control; format: cell-based; design: scale not given: the % may be the effect or the level left; procedure, shortened: as §1
[14] = target: T1, Sphingomyelin phosphodiesterase (Mus musculus); assay: Inhibition of acid sphingomyelinase in mouse NIH/3T3 cells assessed as ceramide levels at 20 uM after 20 hrs by LC-MS/MS analysis relative to control; format: cell-based; procedure, shortened: as §1
[15] = test system: NIH3T3; assay: Cytoprotective activity against UV-induced apoptosis in mouse NIH/3T3 cells assessed as early apoptotic cells at 20 uM preincubated for 20 hrs followed by UV irradiation for 5 mins and measured after 24 hrs by flow cytometric analysis (reference value: 79.5%); format: functional

- inhibition [2]: 37%
- inhibition [3]: Dose-dependent effect
- Activity [9]: 106 pmol/mg
- inhibition [11]: Dose-dependent effect
- Activity [13]: 31.9%
- inhibition [14]: 42.6%
SMILES: CCCCCCCCCCOc1cc(C(=O)NO)ccc1OC
- Activity [1]: 0.2%
- Activity [4]: 8.4%
- inhibition [5]: Dose-dependent effect
- Activity [6]: 41.1%
- inhibition [7]: Dose-dependent effect
- IC50 [8]: 51.4 µM
- Activity [10]: 7.9%
- viability at 10 µM [12]: 46.9%
- Activity [15]: 36.8%
